SIRT5 block = blocks human SIRT5 desuccinylation of peptide | Purified SirT5, succinyl-peptide AMC, trypsin-coupled fluorescence | Q9NXA8 | 1.1% of 330,000 active | AID 652115 | inhibition, % at 15 µM; in the data active = inhibition above about 15%; inconclusive = no clear call, values can overlap the other calls
Target sequence (Q9NXA8 whole entry, looked up): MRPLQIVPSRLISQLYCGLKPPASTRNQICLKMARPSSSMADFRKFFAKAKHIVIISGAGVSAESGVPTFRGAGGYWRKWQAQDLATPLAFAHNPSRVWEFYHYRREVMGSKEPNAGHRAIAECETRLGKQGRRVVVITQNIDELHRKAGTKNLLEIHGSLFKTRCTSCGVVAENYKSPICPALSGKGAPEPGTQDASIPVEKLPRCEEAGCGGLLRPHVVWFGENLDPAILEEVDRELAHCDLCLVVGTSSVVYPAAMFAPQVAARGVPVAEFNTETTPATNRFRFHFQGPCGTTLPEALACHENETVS
CAL PDZ FP-1 = inhibitors of human CAL PDZ peptide binding; Q9HD26; purified CAL PDZ, TMR-peptide fluorescence polarization, 1 h; inhibition, % at 24.9 µM; 0.92% of 300,000 active;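 active = mean inhibition of at least 30% with at least half of replicates also reaching 30%; inconclusive = no clear call, values can overlap the other calls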
CAL PDZ FP-2 = inhibitors of human CAL PDZ peptide binding | purified CAL PDZ, TMR-peptide fluorescence polarization, 1 h | inhibition, % at 20 µM | Q9HD26 | 0.02% of 330,000 active;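 active = highest replicate inhibition of at least 40%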
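Assay system – tagged CAL PDZ protein CerCALP, purified · Timing – 1 h at RT · Compound – single point, 20 µM · Measured by – fluorescence polarization from S- and P-plane intensities, G-factor corrected · Evaluation – inhibition from polarization loss · Probe or stimulus – TMR reporter peptide T*-PRC34 · Buffer or medium – pH 7.4 phosphate-saline buffer, reducing agent, detergent, IgG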
DENV2 CPE rescue = protects cells from dengue virus 2 cytopathic effect | DENV2-infected cells, cytopathic effect rescue, plate reader | CPE inhibition, % at 9.99 µM | 1.7% of 350,000 active | AID 651640; in the data active = CPE inhibition above about 20%, passing the limit was not always enough; inconclusive = no clear call, values can overlap the other calls; tested in BHK-21 cells
ERAP1 inh = inhibitors of human ERAP1 aminopeptidase; Q9NZ08; recombinant ERAP1, Leu-AMC fluorescence, 60 min; inhibition, % at 10.7 µM; 0.15% of 340,000 active; AID 652197;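 active = mean replicate inhibition of at least 30%, or all replicates individually reaching that 30% level; inactive = mean below 30% and not every replicate reaching it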
S100A4 inh HTS = blocks human S100A4 binding to myosin IIA peptide; P26447; inhibition, % at 10.7 µM; S100A4/TAMRA-MyoIIA peptide fluorescence polarization; AID 652163; 0.14% of 360,000 active;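 active = mean inhibition of at least 70% across replicates, with every replicate also reaching that level; inconclusive = mean inhibition reaches 70% but some replicates fall short; inactive = mean inhibition below 70%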
Target sequence (P26447 whole entry, looked up): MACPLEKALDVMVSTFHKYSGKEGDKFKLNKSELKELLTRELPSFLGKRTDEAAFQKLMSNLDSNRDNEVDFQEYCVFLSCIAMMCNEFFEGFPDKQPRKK
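Material: S100A4 monomer (human). Medium: Calcium-containing HEPES buffer, pH 7.2. Probe or stimulus: labelled myosin peptide probe, 5 nM. Compound dosing: one concentration per compound. Timing: polarization read 5 min after assay mix addition, stable 5–60 min. Benchmarks: DMSO as neutral control, TFP as positive control.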
A number is an active result; - = inactive; ? = inconclusive; . = not tested or not shown. An excerpt weighted towards active compounds, which were near 2.9% of everything screened.

SMILES	SIRT5 block	CAL PDZ FP-1	CAL PDZ FP-2	DENV2 CPE rescue	ERAP1 inh	S100A4 inh HTS
CCc1ccc(CN(C)CCc2ccccn2)cc1	21	-	-	-	-	-
Cn1c(=O)c2[nH]c(CCCCCCCCc3nc4ccccc4[nH]3)nc2n(C)c1=O	.	.	-	-	-	-
CC(=O)Nc1ccc2c(c1)C(=O)N(C)[C@@H]1CC[C@H](CC(=O)NCc3ccccc3Cl)O[C@@H]1CO2	-	.	.	-	-	-
O=C(c1ccccn1)N1CC2(C1)[C@H](c1ccccc1)[C@H](CO)N2Cc1ccc(F)cc1	-	.	.	-	-	-
COc1ccc(NC(=O)N(C)C[C@H]2Oc3ccc(NC(=O)Cn4cnnn4)cc3CC(=O)N([C@@H](C)CO)C[C@@H]2C)cc1	-	.	.	56	-	-
C[C@@H]1CN([C@@H](C)CO)C(=O)Cc2cc(NC(=O)Cn3cnnn3)ccc2O[C@@H]1CN(C)C(=O)Nc1ccc2c(c1)OCO2	-	.	.	23	-	-
COc1ccccc1CN(C)C(=O)c1cc(-c2cc(OC)c(OC)c(OC)c2)nc2ccccc12	-	58	-	-	-	-
O=C(c1ccccn1)N1CC2(C1)[C@H](c1ccccc1)[C@@H](CO)N2Cc1ccc(F)cc1	-	.	.	38.9	-	-
CCN1[C@H](C(=O)N[C@@H](C)c2ccccc2)[C@@H](CO)[C@@H]2Cn3c(ccc(-c4cccc(F)c4)c3=O)[C@@H]21	-	.	.	-	-	-
CCc1ccccc1NC(=O)C1CCN(C(=O)c2cccs2)CC1	-	-	-	-	-	-
CCCCn1c(-c2csc(CC)c2)n[nH]c1=S	.	-	-	.	.	.
COc1cccc(CNC(=O)C[C@@H]2C=C[C@H](NC(=O)C3CCOCC3)[C@H](CO)O2)c1	-	.	.	-	-	-
CC(=O)N1[C@H](CO)[C@H](c2ccc(-c3cccnc3)cc2)[C@@H]1CNC(=O)C1CCC1	-	.	.	-	-	-
C[C@@H]1CN([C@H](C)CO)S(=O)(=O)c2ccc(-c3cccnc3)cc2O[C@@H]1CN(C)CC1CC1	-	.	.	-	-	-
C[C@H](CO)N1C[C@H](C)[C@@H](CN(C)C(=O)Nc2ccc3c(c2)OCO3)Oc2cc(C3=CCCC3)ccc2S1(=O)=O	19.9	.	.	-	-	-
C[C@H]1CN([C@@H](C)CO)C(=O)c2cccc(NC(=O)c3ccncc3)c2O[C@H]1CN(C)C(=O)Nc1ccccc1	-	-	-	-	-	-
CC(Sc1ccccc1)C(=O)NCC(c1ccco1)N1CCCCC1 (stereo unspecified)	-	-	-	107	-	-
CO[C@@H]1CN(C)C(=O)c2cc(NS(=O)(=O)CC(F)(F)F)ccc2OC[C@@H](C)N(Cc2ccccn2)C[C@@H]1C	-	.	.	-	-	-
COc1cc(N=Nc2ccc(Br)cc2)cc(C=O)c1O	18	.	.	-	-	-
CCCC#Cc1ccc2c(c1)O[C@@H](CN(C)C(=O)c1cnccn1)[C@H](C)CN([C@H](C)CO)S2(=O)=O	-	.	.	-	-	-
CCC1=C(OC(=O)N(CC)CC)N2C(=O)OC(=NCC(=O)OC)[C@]2(Cc2ccccc2)[C@H]2C1=CC[C@H]1C(=O)N(C)C(=O)[C@H]12	.	-	-	-	-	-
COc1ccc(S(=O)(=O)Nc2ccc3c(c2)C(=O)N([C@H](C)CO)C[C@H](C)[C@@H](CN(C)S(=O)(=O)c2ccc(C)cc2)OCCCC[C@@H](C)O3)cc1	-	.	.	-	-	-
O=C1C(=C(I)I)c2ccccc2-c2ccccc21	-	-	-	-	36	-
N#C[C@H]1[C@H](c2ccccc2-c2ccccc2F)[C@@H](CO)N1C(=O)Cc1ccccc1	18	.	.	-	-	-
O=C(Nc1ccnn1C1CCN(Cc2ccccc2)CC1)C1CCCC1	-	-	-	-	-	?
SMILES	SIRT5 block	CAL PDZ FP-1	CAL PDZ FP-2	DENV2 CPE rescue	ERAP1 inh	S100A4 inh HTS
O=C(C[C@H]1CC[C@@H]2[C@H](COC[C@H](O)CN2C(=O)Nc2ccc3c(c2)OCO3)O1)N1CCN(c2ccccc2)CC1	-	.	.	-	-	123
C[C@H]1CN([C@@H](C)CO)C(=O)c2cc(C#CC3CCCCC3)cnc2O[C@H]1CN(C)Cc1cncnc1	-	.	.	-	-	98.5
COc1cc(/C=C2\SC(=S)N(NS(=O)(=O)c3ccc(C)cc3)C2=O)cc(OC)c1OC	-	-	-	-	.	-
CCOC(=O)c1c(NC(=O)C2CCCCC2)sc2c1CCN(CC)C2	-	45	-	-	-	-
COc1ccc(-c2ccccc2[C@@H]2[C@H](C#N)N(C(=O)C3CC3)[C@H]2CO)cc1	-	.	.	45	-	-
CO[C@H]1CN(C)C(=O)c2cc(NC(=O)C3CCCCC3)ccc2OC[C@@H](C)NC[C@@H]1C	-	.	.	-	-	-

Screens as filed in PubChem.
